In ChEMBL document CHEMBL1130028, “A comparison of structure-activity relationships between spermidine and spermine analogue antineoplastics” (J Med Chem, 1997):

How the values were obtained:
L1210 [1] = assay: Intracellular levels in L1210 cells following 500 uM exposure.; format: functional, Mus musculus
Method in brief: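 L1210 cells were grown 48 h in medium containing 500 μM analogue. Cellular contents were analysed by HPLC of dansyl derivatives and given as pmol/10^6 cells, as parent drug and metabolites with the % of total drug in the cell.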

L1210 [2] = assay: Percentage of putrescine after 48 hr exposure to the compound (15 uM )in L1210 cells; format: functional, Mus musculus
Method in brief: (§1)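 Log-phase L1210 cells were treated for 48 h with analogue at two concentrations. Cells were washed twice in cold RPMI-1640 and extracted with 0.6 N HClO4. Putrescine, spermidine and spermine were quantified by HPLC of dansyl derivatives and given as percent of untreated controls. Runs were in triplicate with untreated controls.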

[3] = Effect on ornithine decarboxylase (ODC) tested at 1 uM at 4 hour in L1210 cells; format: functional, Mus musculus
Method in brief: (§2)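 L1210 cells were exposed to 1 μM analogue, for 4 h (ODC) or 6 h (AdoMetDC). Activity was measured as 14CO2 released from [14C]carboxyl-labelled L-ornithine (ODC) or S-adenosyl-L-methionine (AdoMetDC) and given as percent of untreated control. Each run included DEHSPM-treated positive controls. Values are the mean of at least three experiments.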

[4] = target: Spermidine/spermine N(1)-acetyltransferase (SAT) (Mus musculus) (UniProt Q6P8J2+P48026); assay: Effect on Spermidine/Spermine-Acetyltransferase (SSAT ) at 10 uM at 48 hour in L1210 cells; format: functional, cell-based
Method in brief: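 L1210 cells were exposed to 10 μM triamine for 48 h. SSAT activity was taken as [14C]N1-acetylspermidine formed from spermidine and [14C]acetyl-CoA, given as percent of untreated control. DENSPM-treated cells served as positive control. Values are the mean of at least three experiments.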

[5] = Binding affinity values for polyamine transporter was determined
L1210 [6] = assay: Percentage of putrescine after 48 hr exposure to the compound (75 uM ) in L1210 cells; format: functional, Mus musculus; method in brief: as §1
L1210 [7] = assay: Percentage of spermidine after 48 hr of exposure to the compound (15 uM ) in L1210 cells; format: functional, Mus musculus; method in brief: as §1
L1210 [8] = assay: Growth inhibitory activity against L1210 cells (48h); format: functional, cell-based; details: Mus musculus, L1210, 48 h
Method in brief: (§3)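 Murine L1210 leukemia cells were kept in log growth in RPMI-1640 with 10% fetal calf serum or NuSerum, HEPES-MOPS buffer and 1 mM aminoguanidine. IC50 is the concentration giving 50% of untreated control growth, as the mean of at least two experiments.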

L1210 [9] = assay: Growth inhibitory activity against L1210 cells (96h); format: functional, cell-based; details: Mus musculus, L1210, 96 h; method in brief: as §3
L1210 [10] = assay: Percentage of spermidine after 48 hr of exposure to the compound (75 uM ) in L1210 cells; format: functional, Mus musculus; method in brief: as §1
[11] = target: T1, S-adenosylmethionine decarboxylase proenzyme 1 (Mus musculus) (UniProt P0DMN7); assay: Effect on S-Adenosyl-methionine decarboxylase (AdoMetDC) tested at 1 uM at 6 hour in L1210 cells; format: functional, cell-based; method in brief: as §2
T1 sequence (whole entry): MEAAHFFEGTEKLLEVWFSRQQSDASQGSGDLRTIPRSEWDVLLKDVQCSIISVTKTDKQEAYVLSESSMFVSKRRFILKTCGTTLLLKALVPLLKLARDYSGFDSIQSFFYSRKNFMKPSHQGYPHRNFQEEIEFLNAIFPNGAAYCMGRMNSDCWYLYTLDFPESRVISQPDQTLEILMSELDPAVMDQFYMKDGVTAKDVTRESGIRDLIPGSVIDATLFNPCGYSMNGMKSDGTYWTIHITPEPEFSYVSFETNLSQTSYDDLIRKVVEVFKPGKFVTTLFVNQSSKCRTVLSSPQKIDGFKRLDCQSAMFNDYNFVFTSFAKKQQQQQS

L1210 [12] = assay: Percentage of putrescine after 48 hr exposure to the compound (15(1.5)uM ) in L1210 cells; format: functional, Mus musculus; method in brief: as §1
L1210 [13] = assay: Percentage of putrescine after 48 hr exposure to the compound (3(0.3)uM ) in L1210 cells; format: functional, Mus musculus; method in brief: as §1
L1210 [14] = assay: Percentage of spermidine after 48 hr of exposure to the compound (15(1.5)uM ) in L1210 cells; format: functional, Mus musculus; method in brief: as §1
L1210 [15] = assay: Percentage of spermine after 48 hr exposure to the compound (15(1.5)uM ) in L1210 cells; format: functional, Mus musculus; method in brief: as §1
[16] = The chronic lethal dose administered as intraperitoneal injection; format: ADME; details: mouse, ip
Method in brief: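 Female CD-1 mice, 10–12 weeks old. Analogue given as hydrochloride salt by ip injection three times daily for 6 days (18 doses). Appetite, weight and appearance monitored daily, and lethality scored 10 days after the final dose.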

L1210 [17] = assay: Percentage of spermine after 48 hr exposure to the compound (3(0.3)uM ) in L1210 cells; format: functional, Mus musculus; method in brief: as §1
L1210 [18] = assay: Percentage of spermidine after 48 hr of exposure to the compound (3(0.3)uM ) in L1210 cells; format: functional, Mus musculus; method in brief: as §1
L1210 [19] = assay: Percentage of spermine after 48 hr exposure to the compound (4.5 uM ) in L1210 cells; format: functional, Mus musculus
Method in brief: (§4)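 Murine L1210 leukemia cells in log-phase growth (RPMI-1640, 10% fetal calf serum or NuSerum, HEPES-MOPS, 1 mM aminoguanidine) exposed to analogue for 48 h. Cells washed twice with cold RPMI-1640 and extracted with 0.6 N HClO4. PUT, SPD and SPM measured by HPLC of DANSYL derivatives and given as percent of untreated controls. Triplicate flasks per experiment.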

L1210 [20] = assay: Percentage of putrescine after 48 hr exposure to the compound (4.5 uM ) in L1210 cells; format: functional, Mus musculus; method in brief: as §4
L1210 [21] = assay: Percentage of putrescine after 48 hr exposure to the compound (0.9 uM ) in L1210 cells; format: functional, Mus musculus; method in brief: as §4
L1210 [22] = assay: Percentage of spermidine after 48 hr of exposure to the compound (0.9 uM ) in L1210 cells; format: functional, Mus musculus; method in brief: as §4
L1210 [23] = assay: Percentage of spermidine after 48 hr of exposure to the compound (4.5 uM ) in L1210 cells; format: functional, Mus musculus; method in brief: as §4
L1210 [24] = assay: Percentage of spermine after 48 hr exposure to the compound (500(150)uM ) in L1210 cells; format: functional, Mus musculus
Method in brief: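 Log-phase murine L1210 leukemia cells (RPMI-1640, 10% fetal calf serum or NuSerum, HEPES-MOPS buffer, 1 mM aminoguanidine) exposed 48 h to analogue at two concentrations. Cells washed twice in cold RPMI-1640 and extracted with 0.6 N HClO4. Spermine in extracts quantified by HPLC of DANSYL derivatives and expressed as percent of untreated controls. Triplicate flasks per condition.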

L1210 [25] = assay: Percentage of putrescine after 48 hr exposure to the compound (500(150)uM ) in L1210 cells; format: functional, Mus musculus; method in brief: as §1
L1210 [26] = assay: Percentage of spermidine after 48 hr of exposure to the compound (100(30)uM ) in L1210 cells; format: functional, Mus musculus; method in brief: as §1
L1210 [27] = assay: Percentage of spermine after 48 hr exposure to the compound (100(30)uM ) in L1210 cells; format: functional, Mus musculus; method in brief: as §1
L1210 [28] = assay: Percentage of putrescine after 48 hr exposure to the compound (100(30)uM ) in L1210 cells; format: functional, Mus musculus; method in brief: as §1
L1210 [29] = assay: Percentage of spermidine after 48 hr of exposure to the compound (500(150)uM ) in L1210 cells; format: functional, Mus musculus; method in brief: as §1

Sequence of Spermidine/spermine N(1)-acetyltransferase (SAT) (Mus musculus) (P48026 whole entry, looked up): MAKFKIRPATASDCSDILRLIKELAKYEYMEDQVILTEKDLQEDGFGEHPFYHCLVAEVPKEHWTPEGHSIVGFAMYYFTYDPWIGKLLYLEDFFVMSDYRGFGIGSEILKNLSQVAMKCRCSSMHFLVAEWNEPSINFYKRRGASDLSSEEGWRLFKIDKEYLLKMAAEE
Sequence of Spermidine/spermine N(1)-acetyltransferase (SAT) (Mus musculus) (Q6P8J2 whole entry, looked up): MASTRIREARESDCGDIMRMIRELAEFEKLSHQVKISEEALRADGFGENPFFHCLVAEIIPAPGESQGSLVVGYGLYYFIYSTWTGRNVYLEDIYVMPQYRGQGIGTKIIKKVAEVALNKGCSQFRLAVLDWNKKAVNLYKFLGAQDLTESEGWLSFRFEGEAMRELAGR

Compound	Picoequivalents of amine/10e6 cells (L1210 [1])	ODC [3] [%]	SSAT [4] [%]	Ki [5] [µM]	IC50 (L1210 [8]) [µM]	IC50 (L1210 [9]) [µM]	AdoMetDC [11] [%]	LD50 [16] [mg/kg/day]	further results
CNCCCCCNCCCCCNC	15500	105	90	130	15	0.4	97	–	Polyamine (L1210 [2]): 0%; Polyamine (L1210 [6]): 0%; Polyamine (L1210 [7]): 33%; Polyamine (L1210 [10]): 20%
CCNCCCCCNCCCCNCC	14590	100	120	64	4.5	0.2	70	375	Polyamine (L1210 [12]): 0%; Polyamine (L1210 [13]): 0%; Polyamine (L1210 [14]): 18%; Polyamine (L1210 [15]): 98%; Polyamine (L1210 [17]): 99%; Polyamine (L1210 [18]): 47%
NCCCNCCCN [NORSPERMIDINE]	–	11	150	7.2	0.9	0.5	62	–	Polyamine (L1210 [19]): 83%; Polyamine (L1210 [20]): 0%; Polyamine (L1210 [21]): 38%; Polyamine (L1210 [22]): 44%; Polyamine (L1210 [23]): 12%
CCNCCCCNCCCNCC	14050	30	1380	19	100	0.7	68	426	Polyamine (L1210 [24]): 55%; Polyamine (L1210 [25]): 0%; Polyamine (L1210 [26]): 5%; Polyamine (L1210 [27]): 74%; Polyamine (L1210 [28]): 0%; Polyamine (L1210 [29]): 0%
